# From PubChem
# STAT3 inh – STAT3 signaling inhibition | U3A cells, IL-6 STAT3-luciferase reporter, luminescence; host cell line lacks STAT1 | inhibition, % at 5.5 µM | actives 0.89% (n = 190,000) | AID 862;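 active = inhibition above the mean inhibition across all screened compounds plus 3 SD, cut at about 44% in these data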;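 also: 0% = DMSO only wells and 100% = 100 µM nifuroxazide control wells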
# Platelet DG rel – platelet dense granule release activity; AID 1663; actives 0.22% (n = 300,000); inhibition, %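 (compounds screened at 7.5 µM in platelet-rich plasma)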; human platelet-rich plasma, SFLLRN dense granule ATP release, luminescence;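 active = mean replicate score, as percent of positive control, at or above 50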
# STAT1 inh – reduces IFN-gamma driven STAT1 reporter signal; NIH 3T3 STAT1-luciferase reporter, luminescence; actives 0.35% (n = 200,000); inhibition, % at 5.5 µM;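 active = inhibition above a set limit, the mean inhibition across all tested compounds plus 3 SD, cut at about 34% in these data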;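 also: 0% = IFN-gamma with DMSO and 100% = IFN-gamma with 300 µM nifuroxazide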
# PERK inh – blocks human PERK kinase; actives 0.17% (n = 220,000); inhibition, % at 5.6 µM; Q9NZJ5; CHO PERK-DD fusion, SEAP luminescence translation reporter;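 active = inhibition above the mean inhibition of all tested compounds plus 3 SD, set separately per screening campaign, cut at about 2.9% in these data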;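 also: PERK kinase domain activated by AP20187 dimerizer at 100 nM; 0% = DMSO with dimerizer and 100% = rapamycin at 8.4 µM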
# STAT3 act – activators of IL-6 induced STAT3 signaling. U3A cells, IL-6 STAT3-luciferase reporter, luminescence; 100% = signal with IL-6 EC80 alone. activation (% of control), % at 5.6 µM. actives 0.91% (n = 190,000). AID 871;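 active = activation above the screen-wide mean of compound activation plus 3 SD, cut at about 130% in these data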;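 also: 0% = background luminescence of wells with medium and substrate only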
#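 Material: human STAT1-deficient U3A cells with stable STAT3-luciferase reporter / Probe or stimulus: IL-6 stimulus at 33 ng/mL final / Schedule: 1 h compound pre-exposure, 6 h IL-6 stimulation, 37 °C / Technique: luminescence / Read-out basis: percent of IL-6-only median luminescence / Control set: IL-6-only high control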
# The depositor's hits bear a star; x = no result shown. In the library only some 1.4% were active in any assay of this set; here they are far more common.
SMILES,STAT3 inh,Platelet DG rel,STAT1 inh,PERK inh,STAT3 act
CCn1c(=O)cc(N2CCN(Cc3ccccc3)CC2)[nH]c1=O,x,53*,x,x,x
N#C[C@H]1[C@H](c2ccccc2)[C@](C#N)(C(=O)c2ccccc2)[C@@H]2C=Cc3ccccc3N21,-31,-8,17,0,133*
COc1ccc(N/C(N)=N/c2nc(CSc3nnc(C)s3)cc(=O)[nH]2)cc1,-5,-14,4,0,110
CC(Sc1n[nH]c(N)n1)C(=O)NC1CCCCC1C (stereo not drawn),x,-1,x,x,x
CCc1cc(=O)[nH]c(-n2[nH]c(-c3ccccc3)cc2=O)n1,5,4,2,1,98
Fc1ccc(Nc2ccc3ccccc3n2)c(F)c1,72*,26,44*,0,41
O=C(Nc1ccc(C(=O)O)cc1)Nc1ccc([N+](=O)[O-])cc1,x,-1,x,x,x
C/C(=N\OC(=O)c1ccccc1F)c1nccs1,9,-1,6,3.4*,101
CC(=O)Oc1ccccc1C(=O)Nc1ccccc1C(=O)N1CCCCC1,x,-7,x,x,x
Cc1cccc(C)c1NC(=O)CCCN1CC(C)OC(C)C1 (stereo not drawn),-1,5,-1,3.2*,102
O=C(Nc1cnc2ccccc2c1)c1cccc(-n2cnnn2)c1,-34,2,-38,0,138*
COc1cc(/C=N/NC(=O)c2cc(-c3c(C)nn(-c4ccccc4)c3C)n[nH]2)ccc1O,-150,39,-123,1,236*
COc1ccc(-c2ccc(SCC(=O)Nc3nccs3)nn2)cc1OC,-42,3,-9,0,135*
Cc1ccc(S(=O)(=O)NNC(=O)c2sc3nc(C)cc(C)c3c2-n2cccc2)cc1,7,6,-4,-1,97
Cn1c(CC2C(=O)Nc3ccc(Br)cc32)nc2ccccc2c1=O (stereo not drawn),-36,-6,14,-2,133*
C=CCCCCCCCCc1nc(SCC(=O)O)n[nH]1,x,-5,x,3.0*,x
CCOCCCNC(=S)N1CCN(c2nc(-c3ccc(F)cc3)cs2)CC1,x,-1,x,x,x
Cc1cccc(/C=N/Nc2ccc3ccccc3n2)c1,102*,0,90*,0,16
CSc1nsc(N/N=C/c2ccc3c(c2)OCO3)c1C#N,14,12,-54,0,94
O=[N+]([O-])c1cc(CN2CCC(O)CC2)ccc1Cl,6,-5,-2,0,98
COc1ccc(-c2nc(C#N)c(NC(C)c3ccccc3)o2)cc1OC (stereo not drawn),10,70*,-2,0,96
O=C(c1ccc(F)cc1)N1CCC(C(=O)N2CCN(S(=O)(=O)c3cccc([N+](=O)[O-])c3)CC2)CC1,x,3,x,x,x
CCOC(=O)c1sc(=NC(=O)c2ccc(C)cc2)n(C)c1C,-46,2,-42,0,145*
COC(=O)C1(C(F)(F)F)N=C2Sc3ccccc3N2C(N2CCOCC2)=N1 (stereo not drawn),-6,105*,2,0,109
CSc1nc2sc(-c3ccccc3)cc2c(=O)n1N,13,115*,-43,1,95
SMILES,STAT3 inh,Platelet DG rel,STAT1 inh,PERK inh,STAT3 act
CC(C)OC(=O)c1cccnc1SCC(=O)N(C)c1ccccc1,6,-4,6,-1,99
CC1CCc2nc(NC(=O)C3COc4ccccc4O3)sc2C1 (stereo not drawn),91*,-2,49*,0,28
Cc1ccc(N2C(=O)CC(c3c[nH]c4ccccc34)C2=O)cc1 (stereo not drawn),6,-4,3,0,96
COc1ccccc1CNC(=O)C1CCN(S(=O)(=O)c2ccc3nc4c(c(C(=O)O)c3c2)CCCC4)CC1,x,-7,x,x,x
N/C(=N\OC(=O)Cc1ccc(-c2ccccc2)cc1)c1ccccn1,3,-2,-1,0,100
O=C(O)c1cccc(NC(=O)c2ccc3c(c2)C(=O)N(CC2CCCO2)C3=O)c1 (stereo not drawn),30,4,37*,0,75
O=C1c2ccccc2S(=O)(=O)N1Cc1nc2ccccc2s1,61*,-2,52*,1,50
O=C(NCCc1ccc(Cl)cc1)c1ccc2ccccc2n1,x,4,x,x,x
COc1ccccc1C(=O)NC(=Nc1nc2ccccc2o1)NC(=O)c1ccccc1OC,-41,-5,-1,-1,136*
CCc1nnc(NC(=O)CSc2nnc(Cc3cccn3C)n2CCOC)s1,4,52*,-4,2,105
Cc1nn(C(=O)c2cc3sccc3[nH]2)c(C)c1C,-50,-5,-41,0,143*
CCOc1ccccc1NC(=O)CN(c1ccc(Cl)cc1)S(C)(=O)=O,x,2,x,x,x
CN1/C(=C/C(=O)c2cccs2)Sc2ccccc21,-70,-6,-44,0,163*
COc1cccc(OC)c1C(=O)OCC(=O)Nc1cccnc1Cl,-3,-2,2,1,106
COc1ccc(N=Nc2ccc(O)c3ncccc23)cc1,x,1,x,-1,x
Cc1ccccc1-n1c(=O)cc(N2CCN(C(=O)c3ccco3)CC2)[nH]c1=O,4,52*,-1,1,101
COc1ccc(-n2nc3cc(C)c(NC(C)=O)cc3n2)cc1,76*,11,39*,0,38
Cc1ccc(/C(O)=C2\C(=O)C(=O)N(Cc3cccnc3)C2c2ccccc2[N+](=O)[O-])cc1 (stereo not drawn),-34,-2,-18,0,133*
COc1ccc(N2Cc3ccc(C(=O)N/N=C\c4ccc(O)cc4O)cc3C2)cc1,x,13,x,x,x
C=CCOc1ccc(/C=C/C(=O)Nc2ccc(C(=O)NC)cc2)cc1,-4,-6,7,-1,106
CNc1nc2c3ccccc3n(C(C)=O)c2s1,12,50*,-11,0,88
Cc1nc(C(C)N(C)Cc2nc(-c3ccc4c(c3)OCO4)no2)c(C)s1 (stereo not drawn),1,0,-3,3.0*,110
c1ccc(N2CCN(c3ncnc4sc5c(c34)CCC5)CC2)cc1,2,1,-5,2,101
O=C(O)C(=O)/C(=C\c1ccc(Cl)cc1)c1ccc2ccccc2n1,-45,2,-34,1,147*
CC(C)CN(CCNC(=O)CN1C(=O)COc2ccc(S(=O)(=O)N3CCC(C)CC3)cc21)CC(C)C,x,-5,x,x,x
SMILES,STAT3 inh,Platelet DG rel,STAT1 inh,PERK inh,STAT3 act
CN=c1scc(C)n1/N=C/c1ccc(O)c(O)c1O,23,16,9,-1,81
Cc1ccc(-c2nc(-c3cccnc3)no2)cc1,29,5,-24,1,78
COc1cc(-c2c(C#N)c(N)nc3c2c(C)nn3-c2ccc(C)c(C)c2)cc(OC)c1OC,-34,-1,6,-1,135*
CCOc1ccc(NC(=O)C(CC(=O)O)Cc2ccccc2)cc1 (stereo not drawn),3,2,-1,1,97
CC(=O)n1c2ccccc2c2nc(NC(C)C)sc21,24,-4,-6,0,83
COc1ccccc1-c1n[nH]c(=S)n1N,15,6,6,1,91
O=C(c1ccc(-c2nc3ccccc3s2)s1)N1CCOCC1,98*,46,77*,0,18
O=c1[nH]c2ccccc2nc1/C=C(\O)c1cccs1,-84,-1,-51,1,169*
COc1ccc(C(=O)Nc2ccccc2C(N)=O)cc1,17,5,-20,0,87
Cc1occc1C(=O)Nc1cc(C(C)(C)C)on1,-1,56*,-56,0,105
COc1ccccc1C(=O)COC(=O)Cn1[nH]c(=O)c2ccccc2c1=O,x,12,x,x,x
COc1ccccc1C(=O)Nc1ccc(C2=NNC(=O)CC2C)cc1 (stereo not drawn),12,88*,1,-1,94
COc1ccc(-c2nn(-c3ccccc3)cc2C(=O)O)cc1,14,12,3,3.2*,96
